High-throughput results: PubChem, several laboratories
Most compounds without a hit are left out; they make up all but 4.5% or so of the library.
RGS4 block – human RGS4 inhibition. B-score at 10 µM. 0.45% of 310,000 active. HEK293 M3R/RGS4 inducible, Fluo-4 calcium flux; active compounds read high; triggered by carbachol at its EC20;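 active = B-score, a plate-corrected calcium signal, over three deviations above library mean, with baseline fluorescence within five deviations of library mean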;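 also: RGS4 expression induced by doxycycline in cells with stable M3 receptor; B-score is computed from the integrated fluorescence ratio over baseline after carbachol; higher B-score means a larger calcium signal and so more RGS4 inhibition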
Target sequence (P49798 whole entry, looked up): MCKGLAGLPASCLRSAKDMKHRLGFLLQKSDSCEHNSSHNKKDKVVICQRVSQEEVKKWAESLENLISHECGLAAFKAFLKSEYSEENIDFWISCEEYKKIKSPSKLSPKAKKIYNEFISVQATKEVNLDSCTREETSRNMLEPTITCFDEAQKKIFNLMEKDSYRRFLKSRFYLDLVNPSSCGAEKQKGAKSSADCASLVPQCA
MrgX1 allo act – allosterically activates human MrgX1 receptor signaling. Q96LB2. MrgX1-HEK293, Fluo-4 calcium flux, FDSS; active compounds read high. B-score at 10 µM. 0.63% of 310,000 active;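 active = plate-corrected calcium response at least 3 library SD above typical, normal starting fluorescence, not activating the receptor alone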;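 also: compound read alongside a low EC10 to EC30 dose of BAM8-22 agonist; peak minus trough fluorescence over baseline measured at the second addition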
Target sequence (Q96LB2 whole entry, looked up): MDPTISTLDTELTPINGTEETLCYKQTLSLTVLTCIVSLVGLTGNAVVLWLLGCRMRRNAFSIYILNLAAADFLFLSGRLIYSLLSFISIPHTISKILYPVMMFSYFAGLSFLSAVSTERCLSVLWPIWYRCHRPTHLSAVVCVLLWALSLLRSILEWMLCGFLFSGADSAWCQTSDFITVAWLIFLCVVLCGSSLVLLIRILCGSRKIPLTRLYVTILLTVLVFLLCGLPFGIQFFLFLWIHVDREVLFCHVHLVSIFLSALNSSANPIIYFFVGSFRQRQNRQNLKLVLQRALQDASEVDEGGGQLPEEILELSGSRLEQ
MrgX1 antag – blocks BAM8-22 activation of human MrgX1 receptor; MRGX1-HEK293 calcium flux, Fluo-4, BAM8-22 antagonism; active compounds read low; Q96LB2; B-score at 10 µM; AID 588676; 1.3% of 310,000 active;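 active = calcium-response B-score plate-corrected more than 3 library SD below zero, starting fluorescence within 5 deviations, no agonist response on first addition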;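 also: peak minus trough fluorescence over baseline after final BAM8-22 challenge near maximal dose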
PHOSPHO1 inh – inhibitors of human PHOSPHO1 phosphatase. recombinant PHOSPHO1, absorbance phosphatase assay. inhibition, % at 13.3 µM. 1.1% of 290,000 active. AID 1565; in the data active = inhibition above about 60%
RGS4 pot – potentiators or activators of RGS4; B-score at 10 µM; 0.92% of 310,000 active; HEK293 M3R/inducible RGS4, carbachol calcium flux Fluo4; active compounds read low; AID 463111;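 active = B-score of the integrated calcium signal more than 4 SD below the library mean, with starting fluorescence not abnormally high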;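 also: negative B-score means reduced calcium response which marks RGS4 activation or potentiation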
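test system = M3R-expressing HEK293 line, RGS4 induced by doxycycline | probe or stimulus = carbachol at ECmax as muscarinic agonist stimulus | timing = dye loading 30 min 37 °C, buffer rest 30 min RT | signal = calcium dye Fluo4 fluorescence | evaluation = B score from integrated fluorescence ratio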
MrgX1 ag – agonists of human MrgX1 receptor; Q96LB2; MrgX1-HEK293 cells, Fluo-4 calcium fluorescence, agonist mode; active compounds read high; B-score at 10 µM; 0.44% of 310,000 active; AID 588627;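 active = calcium response B-score plate-corrected fluorescence ratio at least 3 library SD, with starting fluorescence B-score inside 5 SD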
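times = overnight plating, then 30 min 37 °C plus 30 min room-temperature dye loading | assay system = stable human MrgX1 HEK293 cell line | input = fifteen thousand cells per well | signal = kinetic calcium dye fluorescence, Fluo-4 NW | dosing = compound delivered in addition one of three | read-out = B-scored fluorescence response ratio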
Active calls of the source: *; i = inactive; · = no result shown.

SMILES	RGS4 block	MrgX1 allo act	MrgX1 antag	PHOSPHO1 inh	RGS4 pot	MrgX1 ag
COc1ccc(CC(=O)Nc2cc(C)ccn2)cc1	i	i	i	-11	i	i
Cc1ccc(C(=O)c2oc3ccccc3c2NC(=O)c2cc(-c3cc(C)ccc3O)n[nH]2)cc1	i	i	-5.2*	-5	i	i
Cc1ccc(C(=O)Nc2cccc(NC(=O)CN3CCCCC3)c2)cc1	i	i	i	25	i	i
Cc1ccc(NC(=O)CN(C)S(=O)(=O)c2cccc3nsnc23)cc1C	i	i	i	11	i	i
CCCCSc1nnc2c(n1)OC(C(=O)c1ccccc1)Nc1ccccc1-2 (stereo not drawn)	i	·	·	90*	i	·
O=[N+]([O-])c1ccc(O)c(-c2cc(C(F)(F)F)nc(-c3ccccc3)n2)c1	i	i	-5.6*	19	i	i
FC(F)(F)c1cc(-c2ccccc2)nc(N2CCCCC2)n1	i	i	i	11	i	i
OCCN1C[C@H](O)[C@@H](O)[C@H](O)[C@H]1CO	i	i	-9.5*	48	i	i
CCC(O)CNc1nc(SC)nc2sc3c(c12)CCN(C)C3 (stereo not drawn)	i	i	i	-15	-7.2*	i
CCOc1ccc(C(Nc2cccnc2)c2cc(Cl)c3cccnc3c2O)cc1 (stereo not drawn)	i	i	i	17	-8.3*	i
COc1ccc(/C=C(/C(=O)c2ccc(Cl)cc2Cl)n2cncn2)cc1	i	i	i	7	i	35*
COC(=O)c1ccc(CSc2n[nH]c(=S)s2)o1	i	i	i	102*	i	i
N#CC1(NC(=O)COC(=O)c2ccccc2SCC(=O)N2CCCC2)CCCCC1	i	i	i	15	i	i
O=C(Nc1nc2c(s1)CCCC2)C1CCCN1C(=O)c1cccs1 (stereo not drawn)	i	i	i	95*	i	i
COc1ccc(CCc2nnc(CCC(=O)N(C)Cc3ccncc3C)o2)cc1	i	i	i	64*	i	i
COc1ccc(NC(C)=O)cc1CNC(=O)CN1CCOCC1	i	i	i	14	i	i
COc1ccccc1N(CC(O)COc1c(C)cc(C)cc1C)S(=O)(=O)c1ccccc1 (stereo not drawn)	i	7.9*	i	8	i	i
O=C(Cc1cccc2ccccc12)N/N=C/c1ccc(Sc2cccc3cccnc23)o1	i	i	i	80*	i	i
CCC1CCCCN1S(=O)(=O)c1ccc2c(c1)CCN2C(=O)C1CCC1 (stereo not drawn)	i	i	i	28	i	i
O=C(CSc1nnc(-c2ccc(S(=O)(=O)N3CCCC3)cc2)n1CC1CCCO1)NC1CC1 (stereo not drawn)	i	i	i	84*	i	i
O=C(O)c1cc(-c2ccc(/C=C3/SC(=S)N(Cc4ccccc4)C3=O)o2)ccc1Cl	·	·	·	65*	·	·
c1ccc(COc2ccc(OCCCCN3CCCC3)cc2)cc1	i	i	i	1	-8.8*	i
Cc1c(N2C(=O)/C(=C\c3ccc(N(C)C)cc3)N(C)C2=S)c(=O)n(-c2ccccc2)n1C	·	i	-4.5*	-2	·	i
Fc1ccc(-n2c(-c3ccc4ccccc4n3)n[nH]c2=S)cc1	i	i	i	60*	i	i
CCOc1ccc(C(c2nnnn2C(C)(C)C)N2CCN(C(=O)c3ccco3)CC2)cc1 (stereo not drawn)	i	i	i	-120	i	i
SMILES	RGS4 block	MrgX1 allo act	MrgX1 antag	PHOSPHO1 inh	RGS4 pot	MrgX1 ag
C=CCNC(=O)c1ccc(S(=O)(=O)CC)c(Cl)c1Cl	i	i	i	-1	i	i
CCOC(=O)NC(=O)/C(C#N)=C/c1ccc(N(C)C)cc1	i	i	i	25	i	54*
COCCCn1c(SCC(=O)OC2CCCCC2)nnc1-c1cccs1	i	i	-5.8*	18	i	i
COC(CNC(=O)[C@H](CSCc1ccccc1)N1Cc2ccccc2C1=O)OC	i	8.2*	i	11	i	i
CN(C)c1oc(/C=C/c2cccs2)nc1S(=O)(=O)c1ccccc1	i	i	i	34	i	i
CCOC(=O)c1cc2cc([N+](=O)[O-])ccc2oc1=O	i	i	i	13	i	i
CCN(CC)C(=O)CSc1nnc(-c2ccccc2)n1N	i	i	i	9	i	i
O=C(NNc1ccccc1C(F)(F)F)c1sccc1Br	i	i	i	-1	i	i
O=C(NCC1CCCO1)c1cccc(S(=O)(=O)N(Cc2ccccc2)c2ccccc2)c1 (stereo not drawn)	i	i	i	·	i	i
N#CC(=Cc1ccc(O)cc1)C(N)=C(C#N)C#N	·	i	i	·	·	i
COc1ccc(C(=O)N2CCC(C(=O)Nc3ccc4c(c3)OCO4)CC2)cc1	i	i	i	-10	i	i
O=[N+]([O-])c1ccc(Oc2ccc(S(=O)(=O)N3CCOCC3)cn2)cc1	i	i	-8*	·	i	i
CCC(c1nnnn1CCOC)N(Cc1cc2cc(C)c(C)cc2[nH]c1=O)CC1CCCO1 (stereo not drawn)	i	i	i	76*	i	i
CCOc1ccc(S(=O)(=O)N(CC)CC(=O)N2CCOCC2)cc1C	i	i	i	23	i	i
COc1ccc(Br)cc1C1NC(=O)c2c(sc3c2CCN(C)C3)N1 (stereo not drawn)	·	·	·	17	·	·
CC(=O)c1csc(CS(=O)(=O)c2ccccn2)n1	i	i	i	61*	i	i
CCOCCCNC(=S)NCCCNc1nc2c(C)cc(C)cc2cc1C#N	·	·	·	32	·	·
Cc1ccccc1S(=O)(=O)Cc1ccc(C(=O)N2CCN(c3cccc(C)c3C)CC2)o1	i	i	i	-7	-7.2*	i
Cc1ccc(OCC(=O)NC(=S)Nc2ccc(Br)cn2)cc1C	i	i	i	-68	i	i
CCCCn1c(NC(=O)c2ccc(F)cc2)c(C#N)c2nc3ccccc3nc21	i	i	i	·	i	54*
O=C1c2ccccc2-c2cccc(C(=O)N3CCN(C(=O)c4ccccc4)CC3)c21	i	i	i	60*	i	i
